The values that follow come from publication PMC5795620 (Journal of medicinal chemistry, 2017).

SMILES strings stand for the structures.

The nature of data set [1]: Metabolic stability in swine brain homogenate. It is filed as in vitro ADME. The following applies: 10 μM, 0-60 min.
The conditions of data set [2]: nonhuman primate, systemic administration; cited from earlier work.
Data set [3] can be described thus: Metabolic stability in mouse plasma. The following applies: representative chromatogram (Figure S1). It is filed as in vitro ADME.
Data set [4] can be described thus: Metabolic stability in swine plasma. It is filed as in vitro ADME. To be noted: 60 min incubation in swine plasma.
Another data set concerns EcoHIV-infected mice. Nature of the data set: Radial arm water maze in EcoHIV-infected mice. The format is in vivo, mouse. To be noted: control for visual or motor function; 1 mg/kg, ip, qod. The method in brief:
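Male C57BL/6J mice, 5 weeks old, randomized (n = 8/group) to drug or saline starting 1 day before ip EcoHIV (2 × 106 pg p24) or sham PBS inoculation. Dosing continued through 30-day infection and testing. From day 30 p.i., six-lane opaque-water RAWM with visual cues. After hidden-platform trials, latency to a visible platform measured in the same context.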

Another data set concerns EcoHIV. Nature of the data set: EcoHIV viral load in spleen and brain by qPCR. It is filed as in vivo, mouse. The following applies: EcoHIV-infected mice, 1 mg/kg, ip, qod. A general note: Real-time PCR tracks product formation cycle by cycle.
A short description of data set [5]: Overt toxicity observation in mice during 14 treatment. The format is in vivo, mouse. To be noted: 1 mg/kg, ip, qod over infection period and testing.

With `CC(C)OC(=O)[C@H](CCC(=O)C=[N+]=[N-])NC(=O)O[C@H](C)OC(=O)C(C)(C)C` [Compound 13b, Isopropyl 6-Diazo-5-oxo-2-(((1-(pivaloyloxy)ethoxy)-carbonyl)amino)hexanoate], in data set [1], the “Metabolic lability in swine brain homogenate (in words)” value (from here on “Metabolic lability”) was “moderately labile”. Besides, the “Enhancement in the CSF-to-plasma ratio of 14 exposure relative to equimolar 14” value in data set [2] was “about 10 fold”. As to `CC(C)OC(=O)[C@H](CCC(=O)C=[N+]=[N-])NC(=O)OC(OC(=O)C(C)(C)C)c1ccccc1` (some centres unmarked) [Compound 13d, Isopropyl 6-Diazo-5-oxo-2-(((phenyl(pivaloyloxy)methoxy)-carbonyl)amino)hexanoate], the “Time to complete conversion to 14 in mouse plasma” value in data set [3] is recorded as at most 10 min. Moreover, the “Metabolic lability” value in data set [1] is “readily biotransformed”. On to `CC(C)OC(=O)[C@H](CCC(=O)C=[N+]=[N-])NC(=O)OC(OC(=O)C(C)(C)C)C(C)C` (mixture of isomers) [Compound 13c, Isopropyl 6-Diazo-2-(((2-methyl-1-(pivaloyloxy)propoxy)-carbonyl)amino)-5-oxohexanoate], for which the “Metabolic lability” value in data set [1] is “readily biotransformed”.

As to `CC(C)OC(=O)[C@H](CCC(=O)C=[N+]=[N-])NC(=O)OCOC(=O)C(C)(C)C` [Compound 13a, Isopropyl 6-Diazo-5-oxo-2-((((pivaloyloxy)methoxy)-carbonyl)amino)hexanoate], in data set [4], the “Stability in swine plasma (in words)” value was “labile”. On to `[N-]=[N+]=CC(=O)CC[C@H](N)C(=O)O` [Compound 14, 6-diazo-5-oxo-L-norleucine], for which the “RAWM escape latency to a visible platform” value in the data set on EcoHIV-infected mice is “no effect”. For the same compound, the “EcoHIV viral load in the brain” value with EcoHIV is “no effect”. For the same compound, the “EcoHIV viral load in the spleen (DNA copies)” value in the data set on EcoHIV (p = 0.022) was “slight increase”. Further, the “Overt signs of toxicity (diarrhea, weight loss)” value in data set [5] was “no mice exhibited overt signs of toxicity”.

In the case of `CC(C)OC(=O)[C@H](CCC(=O)C=[N+]=[N-])NC(=O)OC(C)(C)OC(=O)C(C)(C)C` [Compound 13e, Isopropyl 6-Diazo-5-oxo-2-((((2-(pivaloyloxy)propan-2-yl)-oxy)carbonyl)amino)hexanoate], the “Metabolic lability” value in data set [1] is recorded as “mostly stable”.
